This passage reports Activity results from ChEMBL document CHEMBL2203215, “Discovery of 6-[4-(6-nitroxyhexanoyl)piperazin-1-yl)]-9H-purine, as pharmacological post-conditioning agent” (Bioorg Med Chem, 2012).

The test system of series [1] is Oryctolagus cuniculus. Put plainly: Cardioprotective activity in New Zealand White rabbit ischemia/reperfusion model assessed as reduction of infarct to risk area ratio at total dose of 3.8 umol/kg administered bolus. The class given is functional. Further details: scale not given: the % may be the effect or the level left. The method in brief: (§1)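 Male rabbits (n = 6–8/group), anesthetized with thiopentone 30 mg/kg via ear vein, intubated and ventilated. Subjected to 30 min regional myocardial ischemia and 3 h reperfusion. Given as two boluses of 1.9 µmol/kg (3.8 µmol/kg total). Heart slices stained with 1% TTC (phosphate buffer pH 7.4, 20 min, 37 °C), then fixed in formaldehyde. Risk zone delineated under UV at 366 nm; infarct expressed relative to risk area.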

Series [2] relates to Oryctolagus cuniculus. Put plainly: Toxicity in New Zealand White rabbit ischemia/reperfusion model assessed as blood pressure at total dose of 3.8 umol/kg administered bolus at 20th mins of ischemia and 1st min of reperfusion measured at 180 mins reperfusion is period of reperfusion. It counts as organism-based. As to conditions: in vivo, iv, 3 h.
In series [3] the test system is Oryctolagus cuniculus. Put plainly: Toxicity in New Zealand White rabbit ischemia/reperfusion model assessed as heart rate at total dose of 3.8 umol/kg administered bolus at 40th mins and 1st min before sustained ischemia measured at 20 mins ischemia period of initial ischemic insult. The class given is organism-based. Conditions: in vivo, iv.
Series [4] relates to Oryctolagus cuniculus. Put plainly: Cardioprotective activity in New Zealand White rabbit ischemia/reperfusion model assessed as reduction of infarct size at total dose of 3.8 umol/kg administered bolus at 40th mins and 1st min before sustained ischemia. Details: scale not given: the % may be the effect or the level left. The class given is functional. The gist of the method:
as §1

Series [5] concerns Oryctolagus cuniculus. Put plainly: Toxicity in New Zealand White rabbit ischemia/reperfusion model assessed as heart rate at total dose of 3.8 umol/kg administered bolus at 20th mins of ischemia and 1st min of reperfusion measured at 180 mins reperfusion is period of reperfusion. As to conditions: in vivo, iv, 3 h. It counts as organism-based.
The subject of series [6] is Oryctolagus cuniculus. Put plainly: Cardioprotective activity in New Zealand White rabbit ischemia/reperfusion model assessed as reduction of infarct size at total dose of 3.8 umol/kg administered bolus at 20th mins and 1st min of reperfusion. The class given is functional. Details: scale not given: the % may be the effect or the level left. The gist of the method:
as §1

The subject of series [7] is Oryctolagus cuniculus. Put plainly: Toxicity in New Zealand White rabbit ischemia/reperfusion model assessed as blood pressure at total dose of 3.8 umol/kg administered bolus at 40th mins and 1st min before sustained ischemia measured at 20 mins ischemia period of initial ischemic insult. The class given is organism-based. As to conditions: in vivo, iv.
For series [8], the system named is Oryctolagus cuniculus. Put plainly: Toxicity in New Zealand White rabbit ischemia/reperfusion model assessed as mortality at total dose of 3.8 umol/kg administered bolus measured at 10th and 15th mins of reperfusion. It counts as organism-based. Conditions: in vivo. The method in brief: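 Male rabbits, randomized (n = 6–8 per group), anesthetized with sodium thiopentone 30 mg/kg into an ear vein, intubated and mechanically ventilated. Regional myocardial ischemia for 30 min, then 3 h reperfusion. Compound given as bolus at the 20th min of ischemia and the 1st min of reperfusion, total dose 3.8 µmol/kg. Animal survival was followed through reperfusion.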

Series [9] concerns Oryctolagus cuniculus. Put plainly: Cardioprotective activity in New Zealand White rabbit ischemia/reperfusion model assessed as increase of eNOS phosphorylated level at total dose of 3.8 umol/kg administered bolus at 40th mins and 1st min before sustained ischemia by Western blot analysis. The class given is functional, organism-based.
The test system of series [10] is Oryctolagus cuniculus. Put plainly: Cardioprotective activity in New Zealand White rabbit ischemia/reperfusion model assessed as increase of phosphorylated Akt level at total dose of 3.8 umol/kg administered bolus at 40th mins and 1st min before sustained ischemia by Western blot analysis. It counts as functional, organism-based. (A western blot detects proteins with antibodies after separation by electrophoresis.)

Calls of active or inactive are those of the source. The rule behind the calls is not given here.

As to `O=C(CCCCCO[N+](=O)[O-])N1CCN(c2ncnc3[nH]cnc23)CC1`, the Activity in the series on Oryctolagus cuniculus [1] turned out to be 12.3%; in the series with Oryctolagus cuniculus [2], 112 mmHg; in the series on Oryctolagus cuniculus [3], 278 bpm; in the series with Oryctolagus cuniculus [4], 24.9%; with Oryctolagus cuniculus [5], 269 bpm; in the series on Oryctolagus cuniculus [6] it was 13.4%. The Activity with Oryctolagus cuniculus [7] is 117 mmHg.
Consider `O=C(CNc1ncnc2[nH]cnc12)NCCO[N+](=O)[O-]`, for which the Activity result in the series on Oryctolagus cuniculus [8] is listed as “Toxic”; with Oryctolagus cuniculus [2] it was 104 mmHg; with Oryctolagus cuniculus [3], 282 bpm; in the series on Oryctolagus cuniculus [4] it was 34.8%; in the series on Oryctolagus cuniculus [5], 273 bpm; in the series on Oryctolagus cuniculus [7], 110 mmHg.
Regarding `Nc1ncnc2c1ncn2[C@@H]1O[C@H](CO[N+](=O)[O-])[C@@H](O)[C@H]1O`, the Activity in the series on Oryctolagus cuniculus [2] is 98 mmHg; in the series with Oryctolagus cuniculus [3], 284 bpm; in the series with Oryctolagus cuniculus [5], 275 bpm; in the series on Oryctolagus cuniculus [6], 40.2%; in the series with Oryctolagus cuniculus [7], 102 mmHg.
On to `O=C(CO[N+](=O)[O-])N1CCN(c2ncnc3[nH]cnc23)CC1`, for which the Activity with Oryctolagus cuniculus [2] is 109 mmHg; in the series with Oryctolagus cuniculus [3], 278 bpm; in the series with Oryctolagus cuniculus [4] it was 37.3%; in the series with Oryctolagus cuniculus [5] it was 274 bpm; with Oryctolagus cuniculus [6] it was 26.2%; with Oryctolagus cuniculus [7], 114 mmHg.
Take `O=C(Cn1cnc2c(N3CCCCC3)ncnc21)NCCO[N+](=O)[O-]`: the Activity entry is reported as “Toxic” in the series with Oryctolagus cuniculus [8]; 102 mmHg with Oryctolagus cuniculus [2]; 280 bpm in the series on Oryctolagus cuniculus [3]; 28.4% with Oryctolagus cuniculus [4]; 276 bpm in the series with Oryctolagus cuniculus [5]; 115 mmHg in the series on Oryctolagus cuniculus [7].
Regarding `O=[N+]([O-])OC[C@H]1O[C@@H](n2cnc3c(N4CCCCC4)ncnc32)[C@H](O)[C@@H]1O`, the Activity in the series on Oryctolagus cuniculus [2] is on record as 110 mmHg; in the series on Oryctolagus cuniculus [3], 279 bpm; with Oryctolagus cuniculus [4], 17.9%; in the series on Oryctolagus cuniculus [5] it was 271 bpm; in the series on Oryctolagus cuniculus [6], 22.7%; in the series with Oryctolagus cuniculus [7] it was 113 mmHg.
On to `O=C(NCCO[N+](=O)[O-])c1nc2c(N3CCCCC3)ncnc2[nH]1`, for which the Activity entry in the series on Oryctolagus cuniculus [8] was “Toxic”; in the series with Oryctolagus cuniculus [2], 103 mmHg; in the series with Oryctolagus cuniculus [3] it was 274 bpm; in the series on Oryctolagus cuniculus [4], 34.4%; in the series on Oryctolagus cuniculus [5], 269 bpm; in the series on Oryctolagus cuniculus [7], 112 mmHg.
`O=[N+]([O-])OCCCCCCn1cnc2c(N3CCCCC3)ncnc21`: the Activity with Oryctolagus cuniculus [2] was determined as 104 mmHg; with Oryctolagus cuniculus [3], 276 bpm; in the series with Oryctolagus cuniculus [4], 19.8%; in the series with Oryctolagus cuniculus [5], 270 bpm; with Oryctolagus cuniculus [6] it was 36.8%; in the series with Oryctolagus cuniculus [7], 112 mmHg. Further, the outcome in the series with Oryctolagus cuniculus [9] and in the series with Oryctolagus cuniculus [10] was Active.
As to `O=C(CCCCC1CCSS1)N1CCN(c2ncnc3[nH]cnc23)CC1` (stereo not given), the Activity worked out at 101 mmHg in the series on Oryctolagus cuniculus [2]; 279 bpm in the series on Oryctolagus cuniculus [3]; 271 bpm in the series on Oryctolagus cuniculus [5]; 28.6% in the series with Oryctolagus cuniculus [6]; 106 mmHg with Oryctolagus cuniculus [7].
